Among the data in ChEMBL document CHEMBL5042469, “Unique Molecular Interaction with the Histone Deacetylase 6 Catalytic Tunnel: Crystallographic and Biological Characterization of a Model Chemotype” (J Med Chem, 2021) are IC50 values, retold here.

One assay has as its target T1, Histone deacetylase 8 (Homo sapiens, UniProt Q9BY41).
T1 sequence (Q9BY41 whole entry): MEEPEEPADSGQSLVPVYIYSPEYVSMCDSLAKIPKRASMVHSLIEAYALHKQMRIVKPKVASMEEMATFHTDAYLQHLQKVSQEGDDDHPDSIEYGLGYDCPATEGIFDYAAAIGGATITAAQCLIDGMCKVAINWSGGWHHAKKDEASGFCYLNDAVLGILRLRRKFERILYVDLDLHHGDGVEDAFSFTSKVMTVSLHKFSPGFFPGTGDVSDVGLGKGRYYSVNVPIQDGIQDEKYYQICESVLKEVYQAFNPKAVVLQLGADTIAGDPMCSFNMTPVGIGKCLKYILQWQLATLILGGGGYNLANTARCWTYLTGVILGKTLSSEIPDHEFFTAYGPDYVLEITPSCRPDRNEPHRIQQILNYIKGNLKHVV
The assay is described as follows: Inhibition of full length human HDAC8 using FAM-labeled acetylated peptide as substrate by electrophoretic mobility shift assay. Put shortly:
(§1)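 Full-length human HDAC isoform enzymatic assay by electrophoretic mobility shift, using a FAM-labelled acetylated peptide substrate. […] Values are the mean of duplicate experiments with 95% confidence intervals.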

The next assay addresses Histone deacetylase 3 (Homo sapiens, UniProt O15379). The assay is described as follows: Inhibition of full length human HDAC3 using FAM-labeled acetylated peptide as substrate by electrophoretic mobility shift assay. The essentials:
as §1

A further assay has as its target T2, Histone deacetylase 11 (Homo sapiens, UniProt Q96DB2).
T2 sequence (Q96DB2 whole entry): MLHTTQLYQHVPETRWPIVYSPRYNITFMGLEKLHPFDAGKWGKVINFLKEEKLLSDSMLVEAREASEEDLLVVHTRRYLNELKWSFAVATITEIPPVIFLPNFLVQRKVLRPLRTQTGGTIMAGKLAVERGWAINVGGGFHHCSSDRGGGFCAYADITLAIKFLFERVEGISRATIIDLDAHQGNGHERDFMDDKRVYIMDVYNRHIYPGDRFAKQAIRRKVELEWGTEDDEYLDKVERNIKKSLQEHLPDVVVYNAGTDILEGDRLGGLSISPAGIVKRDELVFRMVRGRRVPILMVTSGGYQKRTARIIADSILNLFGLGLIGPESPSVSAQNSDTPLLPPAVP
The assay is described as follows: Inhibition of full length human HDAC11 using FAM-labeled acetylated peptide as substrate by electrophoretic mobility shift assay. The essentials:
as §1

For assay [1], the target named is T3, Protein deacetylase HDAC6 (Homo sapiens, UniProt Q9UBN7).
T3 sequence (Q9UBN7 whole entry): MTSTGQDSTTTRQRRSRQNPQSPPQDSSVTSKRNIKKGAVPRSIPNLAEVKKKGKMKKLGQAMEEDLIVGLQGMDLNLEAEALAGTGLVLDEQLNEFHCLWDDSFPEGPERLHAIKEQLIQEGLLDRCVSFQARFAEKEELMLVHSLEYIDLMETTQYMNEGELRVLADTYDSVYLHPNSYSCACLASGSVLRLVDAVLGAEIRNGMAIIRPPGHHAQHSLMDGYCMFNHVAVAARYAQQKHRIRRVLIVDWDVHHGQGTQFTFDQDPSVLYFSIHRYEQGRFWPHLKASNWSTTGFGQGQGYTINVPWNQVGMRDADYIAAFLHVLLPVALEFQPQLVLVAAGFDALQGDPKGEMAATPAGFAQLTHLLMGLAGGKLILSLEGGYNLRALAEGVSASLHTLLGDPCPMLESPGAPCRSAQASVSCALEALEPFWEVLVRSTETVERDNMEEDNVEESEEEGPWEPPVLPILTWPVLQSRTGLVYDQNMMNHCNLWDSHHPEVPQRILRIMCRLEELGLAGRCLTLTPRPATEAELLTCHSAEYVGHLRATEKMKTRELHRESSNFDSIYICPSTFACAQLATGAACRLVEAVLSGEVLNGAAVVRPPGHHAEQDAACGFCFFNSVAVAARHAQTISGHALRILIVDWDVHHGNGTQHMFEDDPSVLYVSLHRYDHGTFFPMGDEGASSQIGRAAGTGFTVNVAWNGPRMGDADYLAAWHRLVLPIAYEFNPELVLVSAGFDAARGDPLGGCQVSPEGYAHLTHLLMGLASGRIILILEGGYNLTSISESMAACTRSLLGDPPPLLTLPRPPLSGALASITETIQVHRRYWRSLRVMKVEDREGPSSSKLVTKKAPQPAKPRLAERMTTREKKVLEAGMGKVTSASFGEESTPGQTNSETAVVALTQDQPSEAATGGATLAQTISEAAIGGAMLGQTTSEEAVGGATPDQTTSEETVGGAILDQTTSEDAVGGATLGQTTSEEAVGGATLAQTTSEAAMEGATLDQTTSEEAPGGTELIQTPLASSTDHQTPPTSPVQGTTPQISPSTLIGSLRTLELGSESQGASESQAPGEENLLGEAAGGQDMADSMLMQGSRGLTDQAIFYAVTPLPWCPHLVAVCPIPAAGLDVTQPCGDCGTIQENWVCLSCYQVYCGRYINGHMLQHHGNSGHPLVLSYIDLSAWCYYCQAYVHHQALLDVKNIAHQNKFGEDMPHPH
The assay is described as follows: Inhibition of full length human HDAC6 using FAM-labeled acetylated peptide as substrate by electrophoretic mobility shift assay.

Chain of Histone deacetylase 3 (O15379 whole entry): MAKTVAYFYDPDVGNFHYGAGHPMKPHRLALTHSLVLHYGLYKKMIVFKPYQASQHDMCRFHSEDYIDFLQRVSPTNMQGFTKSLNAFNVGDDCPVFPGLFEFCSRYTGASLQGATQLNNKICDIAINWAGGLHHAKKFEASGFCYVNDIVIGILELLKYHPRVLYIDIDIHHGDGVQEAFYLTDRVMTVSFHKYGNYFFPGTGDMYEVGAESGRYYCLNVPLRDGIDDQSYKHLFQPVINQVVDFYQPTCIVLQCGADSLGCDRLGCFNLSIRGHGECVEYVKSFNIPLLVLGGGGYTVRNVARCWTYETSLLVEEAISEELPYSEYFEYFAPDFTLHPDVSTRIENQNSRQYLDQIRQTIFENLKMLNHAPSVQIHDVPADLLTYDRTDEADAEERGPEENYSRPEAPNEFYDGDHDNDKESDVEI

In the case of `Cc1ccc(CN(Cc2ccc(C(=O)NO)cc2)S(=O)(=O)c2c(F)c(F)c(F)c(F)c2F)cc1`, the IC50 on Histone deacetylase 8 is 101 nM; on Histone deacetylase 3, above 1000 nM; at Histone deacetylase 11 it was 73 nM; in assay [1], 6 nM.
For `O=C(NO)c1ccc(CN(Cc2ccc(C(F)(F)F)cc2)S(=O)(=O)c2c(F)c(F)c(F)c(F)c2F)cc1`, in that order: above 1000 nM, above 1000 nM, above 1000 nM and 45 nM.
Take `O=C(NO)c1ccc(CN(Cc2ccccc2)S(=O)(=O)c2cc(F)c(F)c(F)c2F)cc1`: the IC50 amounted to 155 nM at Histone deacetylase 8, 697 nM on Histone deacetylase 3, 115 nM at Histone deacetylase 11 and 5 nM in assay [1].
In the case of `O=C(NO)c1ccc(CN(Cc2ccccc2)S(=O)(=O)c2c(F)c(F)c(F)c(F)c2F)cc1`, the IC50 on Histone deacetylase 8 was 150 nM; on Histone deacetylase 3 it was above 1000 nM; at Histone deacetylase 11, 122 nM; in assay [1] it was 9 nM.
Turning to `O=C(NO)c1ccc(CN(Cc2ccncc2)S(=O)(=O)c2c(F)c(F)c(F)c(F)c2F)cc1`, the IC50 on Histone deacetylase 8 is above 1000 nM; on Histone deacetylase 3 it was above 1000 nM; on Histone deacetylase 11 it was above 1000 nM; in assay [1] it was 14 nM.
For the molecule `O=C(NO)c1ccc(CN(Cc2cccc(F)c2)S(=O)(=O)c2cc(F)c(F)c(F)c2F)cc1`, the IC50 at Histone deacetylase 8 is 412 nM; on Histone deacetylase 3, above 1000 nM; on Histone deacetylase 11, 235 nM; in assay [1] it was 14 nM.
In the case of `O=C(NO)c1ccc(CNS(=O)(=O)c2c(F)c(F)c(F)c(F)c2F)cc1`, the IC50 at Histone deacetylase 8, at Histone deacetylase 3 and at Histone deacetylase 11 was above 1000 nM throughout.
Consider `O=C(NO)c1ccc(CN(Cc2ccccc2F)S(=O)(=O)c2cc(F)c(F)c(F)c2F)cc1`, for which the IC50 is 241 nM on Histone deacetylase 8, above 1000 nM on Histone deacetylase 3, 263 nM at Histone deacetylase 11 and 10 nM in assay [1].
Take `O=C(NO)c1ccc(CN(Cc2ccc(F)cc2)S(=O)(=O)c2cc(F)c(F)c(F)c2F)cc1`: the IC50 is 860 nM at Histone deacetylase 8, above 1000 nM at Histone deacetylase 3, above 1000 nM at Histone deacetylase 11 and 21 nM in assay [1].
Take `CN(C)c1ccc(CN(Cc2ccc(C(=O)NO)cc2)S(=O)(=O)c2c(F)c(F)c(F)c(F)c2F)cc1`: the IC50 on Histone deacetylase 8 is above 1000 nM; on Histone deacetylase 3, above 1000 nM; at Histone deacetylase 11 it was above 1000 nM; in assay [1], 29 nM.
Turning to `O=C(NO)c1ccc(CN(Cc2ccc(F)cc2)S(=O)(=O)c2c(F)c(F)c(F)c(F)c2F)cc1`, the IC50 at Histone deacetylase 8 was 367 nM; at Histone deacetylase 3 it was above 1000 nM; at Histone deacetylase 11 it was 787 nM; in assay [1], 13 nM.
For `O=C(CCCCCCC(=O)N/N=C/c1ccc(N(c2ccccc2)c2ccccc2)cc1)NO`, in assay [1], the IC50 stood at 400 nM.
For `CC(C)(C)c1ccc(CN(Cc2ccc(C(=O)NO)cc2)S(=O)(=O)c2c(F)c(F)c(F)c(F)c2F)cc1`, the IC50 at Histone deacetylase 8 is 68 nM; at Histone deacetylase 3, above 1000 nM; at Histone deacetylase 11, 88 nM; in assay [1] it was 42 nM.
For `O=C(NO)c1ccc(CN(Cc2ccncc2)S(=O)(=O)c2cc(F)c(F)c(F)c2F)cc1`, in that order: 581 nM, above 1000 nM, 472 nM and 11 nM.
In the same order, the values of `O=C(NO)c1ccc(CN(Cc2ccccn2)S(=O)(=O)c2cc(F)c(F)c(F)c2F)cc1` are 332 nM, 896 nM, 941 nM and 6 nM.
